Active and inactive are the calls of the source. The calls are words filed in the database; no cut-off is given here.
Legend:
RAW264.7 [1] = assay: Antiinflammatory activity in TNFalpha-stimulated mouse RAW264.7 cells assessed as reduction in cell count at 1 uM after 20 hrs relative to control; format: functional; set-up: scale not given: the % may be the effect or the level left
Method in brief: (§1)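 RAW264.7 cells were kept in DMEM/10% FBS and subcultured by scraping. They were plated at 50,000 per well with TNFα (10 nM) for 20 hrs at 37°C, 5% CO2, then switched to serum-free DMEM for 2 hrs of treatment. Cell numbers were compared with the vehicle control.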

RAW264.7 [2] = assay: Antiinflammatory activity in TNFalpha-stimulated mouse RAW264.7 cells assessed as PGJ level at 10 uM after 20 hrs by ELISA; format: functional
Method in brief: (§2)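 Mouse RAW264.7 macrophages were grown in DMEM with 10% FBS and passaged by scraping without trypsin. Cells were seeded at 50,000 per well in DMEM+FCS with TNFα (10 nM) and incubated 20 hrs at 37°C, 5% CO2. Medium was then changed to serum-free DMEM, cells were treated for 2 hrs, and PGJ in the medium was measured by ELISA. DMSO was the vehicle control.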

RAW264.7 [3] = assay: Antiinflammatory activity in TNFalpha-stimulated mouse RAW264.7 cells assessed as PGJ level at 1 uM after 20 hrs by ELISA; format: functional; method in brief: as §2
RAW264.7 [4] = assay: Antiinflammatory activity in TNFalpha-stimulated mouse RAW264.7 cells assessed as PGJ level at 3 uM after 20 hrs by ELISA; format: functional; method in brief: as §2
RAW264.7 [5] = assay: Antiinflammatory activity in TNFalpha-stimulated mouse RAW264.7 cells assessed as reduction in cell count at 0.3 uM after 20 hrs relative to control; format: functional; set-up: scale not given: the % may be the effect or the level left; method in brief: as §1
RAW264.7 [6] = assay: Antiinflammatory activity in TNFalpha-stimulated mouse RAW264.7 cells assessed as PGJ level at 0.3 uM after 20 hrs by ELISA; format: functional; method in brief: as §2
RAW264.7 [7] = assay: Cytotoxicity in mouse RAW264.7 cells assessed as decrease in cell viability at 0.3 to 10 uM after 20 hrs; format: cell-based; conditions: raw264.7, 20 h
RAW264.7 [8] = assay: Antiinflammatory activity in TNFalpha-stimulated mouse RAW264.7 cells assessed as reduction in cell count at 3 uM after 20 hrs relative to control; format: functional; set-up: scale not given: the % may be the effect or the level left; method in brief: as §1
RAW264.7 [9] = assay: Antiinflammatory activity in TNFalpha-stimulated mouse RAW264.7 cells assessed as reduction in cell count at 10 uM after 20 hrs relative to control; format: functional; set-up: scale not given: the % may be the effect or the level left; method in brief: as §1
RAW264.7 [10] = assay: Antiinflammatory activity in TNFalpha-stimulated mouse RAW264.7 cells assessed as cell count at 0.3 uM after 20 hrs relative to control; format: functional; method in brief: as §1
RAW264.7 [11] = assay: Antiinflammatory activity in TNFalpha-stimulated mouse RAW264.7 cells assessed as PGJ level at 2.5 uM after 20 hrs by ELISA; format: functional; method in brief: as §2
Mus musculus [12] = assay: Antiinflammatory activity in mouse peritonitis model assessed as accumulation of PGJ per 10^3 peritoneal cells at 0.3 to 20 mg/kg, po after 3 hrs by ELISA; format: functional, organism-based
Method in brief: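 Mice were dosed by mouth in safflower oil (0.3–20 mg/kg); the safflower oil vehicle served as control. After 30 min they received 1 ml of 8% thioglycollate medium i.p. Peritoneal cells were harvested, cultured for 18 hrs, and PGJ in the medium was measured by ELISA. N=4.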

RAW264.7 [13] = assay: Antiinflammatory activity in TNFalpha-stimulated mouse RAW264.7 cells assessed as PGJ level at 5 uM after 20 hrs by ELISA; format: functional; method in brief: as §2
Mus musculus [14] = assay: Antiinflammatory activity in po dosed mouse peritonitis model assessed as inhibition of thiglycollate-induced migration of leukocytes into the peritoneal cavity administered 30 mins prior to thiglycollate-challenge; format: functional
Method in brief: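 Oral doses of 0.3–20 mg/kg in safflower oil were given to mice; controls received safflower oil. Thirty minutes later, 1 ml of sterile-filtered 8% thioglycollate medium was injected i.p. After 3 hrs, peritoneal cells were harvested, erythrocytes were lysed for 2 min, cells were resuspended in PBS/BSA, and differential leukocyte counts were made. N=8.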

RAW264.7 [15] = assay: Antiinflammatory activity in TNFalpha-stimulated mouse RAW264.7 cells assessed as PGJ level at 0.5 uM after 20 hrs by ELISA; format: functional; method in brief: as §2

Row | Compound | Activity (RAW264.7 [1]) | Activity (RAW264.7 [2]) | Activity (RAW264.7 [3]) | Activity (RAW264.7 [4]) | Activity (RAW264.7 [5]) | Activity (RAW264.7 [6]) | Activity (RAW264.7 [7]) | Activity (RAW264.7 [8]) | Activity (RAW264.7 [9]) | Activity (RAW264.7 [10]) | Activity (RAW264.7 [11]) | Activity (Mus musculus [12]) | Activity (RAW264.7 [13]) | ED50 (Mus musculus [14]) | Activity (RAW264.7 [15])
1 | CCCCC/C=C\C/C=C\CCCCCCCC(=O)N[C@@H](C)C(=O)O | 74.3% | 30.3 pg/mL | <16 pg/mL | <16 pg/mL | 55.6% | <16 pg/mL | Non-toxic | 68.5% | 55.5% |  |  |  |  |  | 
2 | CCCCC/C=C\C/C=C\CCCCCCCC(=O)N[C@H](C)C(=O)O | 65.9% | 1580 pg/mL | 18 pg/mL | 233 pg/mL |  | <16 pg/mL | Non-toxic | 33.9% | 30.5% | 136% |  |  |  |  | 
3 | CCCCC/C=C\C/C=C\CCCCCCCC(=O)NCC(=O)O [LINOLEOYL GLYCINE] |  | 7315 pg/mL | 177 pg/mL |  |  |  |  |  |  |  | 1843 pg/mL | Active | 3907 pg/mL | < 0.3 mg/kg | <16 pg/mL
4 | CCCCC/C=C\C/C=C\C/C=C\C/C=C\CCCC(=O)NCC(=O)O [ARACHIDONOYL GLYCINE] |  | 6847 pg/mL | <16 pg/mL |  |  |  |  |  |  |  |  |  |  |  | 

Reference: ChEMBL document CHEMBL1938392, “N-Amino acid linoleoyl conjugates: anti-inflammatory activities” (Bioorg Med Chem Lett, 2012)
